# Data published in ChEMBL document CHEMBL1125333, “Predictive binding of beta-carboline inverse agonists and antagonists via the CoMFA/GOLPE approach” (J Med Chem, 1992).
# Target: GABA-A receptor; anion channel
# Test: In vitro binding affinity at benzodiazepine receptor of rat cerebral cortical membranes by [3H]diazepam displacement.
# Method in brief: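 Rat cerebral cortex homogenised in 50 mM Tris-HCl pH 7.4, centrifuged at 20000g at 4 °C and washed three times. Membranes incubated with drug and 2 nM [3H]diazepam (final) for 120 min at 4 °C, then filtered and washed with ice-cold buffer. Nonspecific binding measured with 10 μM flunitrazepam (final). IC50 estimated from Hill plots.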
row,IC50,Compound
1,93 nM,CC(C)COc1cc2c(cn1)[nH]c1ccccc12
2,104 nM,CC(C)(C)COc1cc2c3ccccc3nc-2c[nH]1
3,358 nM,CC(C)(C)C(=O)c1cc2c3ccccc3nc-2c[nH]1
4,> 1280 nM,c1ccc(CNc2cc3c(cn2)[nH]c2ccccc23)cc1
5,> 25000 nM,Nc1cc2c(cn1)[nH]c1ccccc12
6,471 nM,CCC(C)Oc1cc2c3ccccc3nc-2c[nH]1 (configuration not stated)
7,> 1000 nM,c1ccc(COc2cc3c4ccccc4nc-3c[nH]2)cc1
8,535 nM,CC(C)CCOc1cc2c3ccccc3nc-2c[nH]1

# Organism: Mus musculus
# Test: Tested for convulsive activity in pentylenetetrazole injected mice
# Format: functional
row,Compound,ED50
1,CCOC(=O)c1cc2c(cn1)[nH]c1ccccc12,3.2 mg/kg
2,COc1cc2c(cn1)[nH]c1ccccc12,6 mg/kg
3,CCOc1cc2c(cn1)[nH]c1ccccc12,7 mg/kg
4,COC(=O)c1cc2c(cn1)[nH]c1ccccc12 [BETA-CCM],10 mg/kg
